PMI act: activators of human phosphomannose isomerase; P34949; purified human PMI, coupled resazurin fluorescence, 20 min; hits give high values; 1 = vehicle control, 0 substrate-free wells; activation factor at 20 µM; actives 0.005% (n = 190,000); AID 1214;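 active = activation factor of 2 or more at 20 µM, relative to plate controls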
Target sequence (P34949 whole entry, looked up): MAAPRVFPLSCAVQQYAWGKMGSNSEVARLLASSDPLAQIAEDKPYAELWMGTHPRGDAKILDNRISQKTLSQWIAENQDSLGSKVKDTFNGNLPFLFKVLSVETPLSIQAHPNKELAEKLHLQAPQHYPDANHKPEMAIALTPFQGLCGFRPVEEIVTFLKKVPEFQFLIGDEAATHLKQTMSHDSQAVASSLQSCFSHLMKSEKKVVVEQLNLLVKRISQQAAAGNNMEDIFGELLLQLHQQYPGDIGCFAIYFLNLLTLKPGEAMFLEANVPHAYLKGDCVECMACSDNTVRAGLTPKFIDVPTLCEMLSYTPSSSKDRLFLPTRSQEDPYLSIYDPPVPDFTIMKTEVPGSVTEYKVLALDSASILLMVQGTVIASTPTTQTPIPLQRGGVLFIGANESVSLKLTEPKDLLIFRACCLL
PMI act satM6P: PMI (human) activation, high substrate; P34949; coupled PMI enzyme assay, resazurin fluorescence, 20 min; hits give high values; 1 = untreated enzyme, 0 = substrate-free blank; activation factor at 20 µM; actives 0.34% (n = 190,000); AID 1216;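 active = activation factor of 2 or more at 20 µM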
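Test system: human phosphomannose isomerase with PGI, G6PDH, diaphorase coupling enzymes / Doses: 20 µM compound, 1% DMSO / Times: enzyme reaction with compound 20 min at room temperature / Measured by: Diaphorase-driven resazurin-to-resorufin fluorescence, excitation 544, emission 590 nm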
WT yeast gro inh: growth inhibition of WT yeast, mitochondrial fusion screen; mitochondrial fusion phenotypic screen, WT strain; inhibition, % at 10 µM; actives 2.1% (n = 190,000); in the data active = inhibition above about 58%; tested in S. cerevisiae
Lmaj promast: inhibitors of Leishmania major promastigote growth | actives 9% (n = 200,000) | Leishmania major promastigotes, resazurin fluorescence viability | inhibition, % at 10 µM; in the data active = inhibition above about 50%;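 note: promastigotes grown with compound for 44 hours at 28 °C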
Diaphorase act: activates diaphorase or chemically reduces, flagging diaphorase assay artifacts; Diaphorase/resazurin coupled assay, resorufin fluorescence, 16 min; hits give high values; 1 = vehicle wells, 0 = NADH-free wells; activation factor at 20 µM; actives 0.005% (n = 190,000);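 active = diaphorase activity raised at least twofold by the compound at 20 µM; inactive = activation factor below 2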
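Assay system: bacterial diaphorase enzyme (C. kluyveri) / Input: enzyme 0.07 U/mL final / Medium: 50 mM HEPES pH 7.4 with 4.542 mM MgCl2, 0.005% Tween 20 / Doses: single compound dose of 20 µM, 1% DMSO final / Incubation: 16 min enzyme reaction, ambient temperature / Signal: fluorescence, excitation 544 nm and emission 590 nm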
A number is an active result; n = inactive; x = not tested or not shown. Sampled rows, rich in hits. Any-hit rate of the full collection: about 10%.

SMILES	PMI act	PMI act satM6P	WT yeast gro inh	Lmaj promast	Diaphorase act
C/C(=N\Nc1ccc(F)cc1F)c1ccccc1O	n	2.3	n	n	n
Cc1ccc(C(=O)NC(=S)NCCCN2CCOCC2)cc1	n	n	n	65	n
O=C(CN1CCN(Cc2ccc3c(c2)OCO3)CC1)N1CCc2[nH]c3ccc(F)cc3c2C1	n	n	n	99	n
Cc1nnc(SCC(=O)N2c3ccccc3CC2C)[nH]c1=O (centres undefined)	n	n	n	n	n
O=C(CN1C(=O)C2C3c4ccccc4C(c4ccccc43)C2C1=O)Nc1ccccc1C(=O)O (centres undefined)	n	n	n	n	n
O=C(Nc1ccccc1)Nc1ccc(Br)cc1F	n	n	n	n	n
Cc1cc(Br)ccc1SCC(=O)OCC(=O)Nc1ncc(C(F)(F)F)cc1Cl	n	n	n	n	n
C(=N\Nc1nc2ccccc2[nH]1)/c1ccc2c(c1)OCO2	n	n	n	96.3	n
Cc1ccc2nc(Cl)c(CN(C(=O)c3cnccn3)C3CCCCC3)cc2c1	n	n	n	53.1	n
O=C(NC(Nc1nc2ccc([N+](=O)[O-])cc2s1)(C(F)(F)F)C(F)(F)F)c1cccnc1	n	n	n	n	n
CCN(CC)S(=O)(=O)c1ccc(C(=O)Nc2nnc(-c3ccco3)o2)cc1	n	n	n	92	n
O=C(NC(NC(=S)Nc1c(Cl)cccc1Cl)C(Cl)(Cl)Cl)OCc1ccccc1 (centres undefined)	n	n	n	98.4	n
Cc1c(Br)ccc(NC(=O)c2ccccc2[N+](=O)[O-])c1C	n	n	n	n	n
COc1ccc(-c2nn(C)c(=O)c3ccccc23)cc1NC(=O)Cn1nc(C)c2ccccc2c1=O	n	n	n	100	n
CCOC(=O)c1nc2cc3n(c(CC(C)C)c-2c1C)CC(C)=C3C	n	2.4	n	64	n
Cc1ccc(CN2CCN(/N=C/c3ccc(C)s3)CC2)c(C)c1	n	n	n	n	n
O=C(O)c1cc(-c2ccco2)nc2ccccc12	n	n	n	n	n
O=C(CCSc1ccccc1)Nc1ncccn1	n	n	n	n	n
O=S(=O)(NCC(c1ccco1)N1CCN(c2ccccc2F)CC1)c1ccccc1 (centres undefined)	n	n	n	n	n
CCN(CC)CCCNC1=C(Cl)C(=O)c2ccccc2C1=O	n	n	n	100	n
C/C(=N\NC(=O)c1ccccc1F)c1ccc2c(c1)Nc1ccccc1S2	n	n	n	n	n
CN1CCN(C(=S)Nc2ccccc2Cl)CC1	n	n	n	n	n
Nc1c(C(=O)NCCN2CCOCC2)c2nc3ccccc3nc2n1-c1ccc2c(c1)OCO2	n	n	n	n	n
CSc1nsc(SCC(=O)Nc2nc3ccccc3s2)n1	n	n	n	63	n
Brc1ccc2c(c1)OCCOCCOCCOCCOCCOCCO2	n	n	n	n	n
SMILES	PMI act	PMI act satM6P	WT yeast gro inh	Lmaj promast	Diaphorase act
Cc1ccc(NC(=O)c2cc(-c3ccccc3)nn2-c2ccccc2)cc1	n	n	65.5	n	n
O=C(CNC(=O)c1ccc(S(=O)(=O)N2CCCC2)cc1)N/N=C/c1ccccc1Cl	n	n	n	94.1	n
COC(=O)c1cccc(-c2ccc(C(c3c(C)[nH][nH]c3=O)c3c(C)[nH][nH]c3=O)o2)c1	n	n	n	92.4	n
Cc1c(CN2CCCC(CO)(Cc3cccc(Cl)c3)C2)cnn1C (centres undefined)	n	n	n	61	n
CC(C)(C)c1ccc(S(=O)(=O)N2CCCCC2)cc1	n	n	n	92	n
Cc1nc2c(=O)n(C)c(=O)n(C)c2nc1Cl	n	n	58	100	n
CCC(OC(C)=O)c1cc2c(cc1[N+](=O)[O-])OCCO2 (centres undefined)	n	n	n	n	n
COc1cc(Cl)c(C)cc1NC(=O)CCCn1c(=O)oc2ccccc21	n	n	n	52.6	n
CN(C1=C(N2CCCCC2)C(=O)c2ccccc2C1=O)c1ccccc1	n	n	76.2	64.7	n
O=C(CCCCCCCC(=O)c1ccccc1)c1ccccc1	n	n	n	n	n
O=c1cc(-c2ccco2)oc2c1ccc1ccccc12	n	n	n	n	n
O=C(NNS(=O)(=O)c1cccc(Cl)c1Cl)c1cccc(S(=O)(=O)N2CCOCC2)c1	n	n	n	n	n
CCOc1ccc(C2C(C(=O)Nc3ccccc3)=C(C)N=c3s/c(=C/c4cccc(OCC(=O)O)c4)c(=O)n32)cc1 (centres undefined)	n	n	n	n	n
Cc1cc(C)c2sc(NNC(=O)c3ccc(S(=O)(=O)N4CCc5ccccc5C4)cc3)nc2c1	n	n	n	99	n
CCc1ccc(N2C(=O)CN(Cc3cc(OC)c(OC)c(OC)c3)C2=S)cc1	n	n	n	n	n
